How the values were obtained:
[1] = biological target: T1, Integrin alpha-IIb/beta-3 (Homo sapiens, UniProt P08514+P05106); assay: Antagonist activity at GP2b/GP3a receptor in human platelet rich plasma assessed as inhibition of ADP-induced platelet aggregation preincubated for 1 min followed by ADP addition by aggregometric method
Method in brief: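 Human PRP from apheresis platelets, PPP from centrifugation at 3000r/min for 10 min used as reference. Compound in saline or 0.2% aqueous DMSO added to PRP, incubated 1 min, then ADP 20 μM (per table footnotes; methods list 10 μM) added. Light transmission aggregometry at 37°C, maximal aggregation vs PPP. Inhibition relative to control aggregation ratio. IC50 from at least four concentrations.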

[2] = biological target: T1, Integrin alpha-IIb/beta-3; assay: Antagonist activity at GP2b/GP3a receptor in human platelet rich plasma assessed as inhibition of thrombin-induced platelet aggregation preincubated for 1 min […] by aggregometric method
Method in brief: (§1)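 Aggregometry at 37°C in human apheresis PRP, PPP as reference. Compound in saline or 0.2% aqueous DMSO preincubated 1 min before inducer: collagen 1 μg/ml, thrombin 0.26 U/ml or U46619 2 μM (figure and table values; methods state 9 μg/ml, 1 U/ml, 6 μM). Percent inhibition vs control. IC50 from at least four concentrations, means of two to three dose-response curves.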

[3] = biological target: T1, Integrin alpha-IIb/beta-3; assay: Antagonist activity at GP2b/GP3a receptor in human platelet rich plasma assessed as inhibition of collagen-induced platelet aggregation preincubated for 1 min […] by aggregometric method; method in brief: as §1
[4] = biological target: T1, Integrin alpha-IIb/beta-3; assay: Antagonist activity at GP2b/GP3a receptor in human platelet rich plasma assessed as inhibition of U46619-induced platelet aggregation preincubated for 1 min […] by aggregometric method; method in brief: as §1

T1 sequence (P05106 27-788 limits assumed): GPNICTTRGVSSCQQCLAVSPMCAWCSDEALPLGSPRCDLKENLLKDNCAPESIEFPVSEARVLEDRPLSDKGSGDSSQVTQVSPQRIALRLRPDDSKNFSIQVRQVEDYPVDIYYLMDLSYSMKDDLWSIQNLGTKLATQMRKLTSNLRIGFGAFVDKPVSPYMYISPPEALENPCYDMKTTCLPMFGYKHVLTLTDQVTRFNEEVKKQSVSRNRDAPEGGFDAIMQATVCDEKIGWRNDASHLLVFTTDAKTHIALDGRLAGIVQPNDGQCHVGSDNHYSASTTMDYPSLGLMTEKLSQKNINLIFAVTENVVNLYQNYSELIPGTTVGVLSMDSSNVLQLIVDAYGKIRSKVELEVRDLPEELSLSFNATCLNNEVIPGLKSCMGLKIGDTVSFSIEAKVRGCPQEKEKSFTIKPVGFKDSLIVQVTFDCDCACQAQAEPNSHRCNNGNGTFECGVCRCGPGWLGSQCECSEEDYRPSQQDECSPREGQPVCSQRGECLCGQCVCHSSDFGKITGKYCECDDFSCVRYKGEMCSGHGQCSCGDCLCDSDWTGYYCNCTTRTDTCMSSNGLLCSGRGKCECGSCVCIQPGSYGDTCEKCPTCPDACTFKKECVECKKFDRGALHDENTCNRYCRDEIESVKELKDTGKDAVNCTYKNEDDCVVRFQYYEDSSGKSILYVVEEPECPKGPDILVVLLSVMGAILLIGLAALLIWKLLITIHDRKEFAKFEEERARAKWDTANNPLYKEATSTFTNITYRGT
T1 sequence (P08514 32-887 limits assumed): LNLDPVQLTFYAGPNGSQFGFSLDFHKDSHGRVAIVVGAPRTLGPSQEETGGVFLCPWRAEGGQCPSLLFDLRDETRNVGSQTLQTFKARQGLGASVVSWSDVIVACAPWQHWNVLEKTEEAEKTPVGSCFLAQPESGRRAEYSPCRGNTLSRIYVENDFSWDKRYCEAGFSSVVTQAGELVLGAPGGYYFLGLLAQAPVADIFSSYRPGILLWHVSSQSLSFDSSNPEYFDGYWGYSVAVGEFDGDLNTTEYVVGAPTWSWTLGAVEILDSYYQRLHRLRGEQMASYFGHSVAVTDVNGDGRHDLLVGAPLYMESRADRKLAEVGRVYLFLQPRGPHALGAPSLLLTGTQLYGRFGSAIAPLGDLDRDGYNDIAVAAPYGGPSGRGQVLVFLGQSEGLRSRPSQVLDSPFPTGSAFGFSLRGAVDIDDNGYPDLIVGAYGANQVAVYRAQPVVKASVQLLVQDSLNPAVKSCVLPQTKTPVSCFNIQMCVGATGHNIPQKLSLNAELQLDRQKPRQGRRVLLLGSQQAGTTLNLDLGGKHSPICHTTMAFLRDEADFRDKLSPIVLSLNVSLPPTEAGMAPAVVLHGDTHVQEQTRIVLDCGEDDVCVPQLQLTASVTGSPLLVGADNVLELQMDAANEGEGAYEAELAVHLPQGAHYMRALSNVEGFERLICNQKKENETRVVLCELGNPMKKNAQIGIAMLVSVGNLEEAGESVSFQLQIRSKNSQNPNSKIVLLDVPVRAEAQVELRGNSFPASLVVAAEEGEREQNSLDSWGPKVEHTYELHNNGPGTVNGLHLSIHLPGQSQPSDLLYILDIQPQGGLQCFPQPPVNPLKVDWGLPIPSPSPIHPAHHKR
T1 sequence (P08514 891-1039 limits assumed): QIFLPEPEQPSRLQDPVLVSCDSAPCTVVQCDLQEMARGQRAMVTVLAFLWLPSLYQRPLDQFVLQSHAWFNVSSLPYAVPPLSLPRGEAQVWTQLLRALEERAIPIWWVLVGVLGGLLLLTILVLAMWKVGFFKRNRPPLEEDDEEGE

Row | Compound | IC50 [1] [µM] | also measured
1 | CCCCS(=O)(=O)NC(Cc1ccc2cc(OCCCN3CCNCC3)ccc2c1)C(=O)O (centres undefined) | 0.52 | –
2 | O=C(O)C(Cc1ccc2cc(OCCN3CCNCC3)ccc2c1)NS(=O)(=O)c1ccc(Br)cc1 (centres undefined) | 12.8 | –
3 | COc1ccc(S(=O)(=O)NC(Cc2ccc3cc(OCCCN4CCNCC4)ccc3c2)C(=O)O)cc1 (centres undefined) | 1.65 | –
4 | N=C(N)c1ccc(COc2ccc3cc(CC(NC(=O)c4ccc([N+](=O)[O-])cc4)C(=O)O)ccc3c2)cc1 (centres undefined) | 2.1 | –
5 | CCCC(=O)NC(Cc1ccc2cc(OCc3ccc(C(=N)N)cc3)ccc2c1)C(=O)O (centres undefined) | 1.08 | –
6 | CCCC(=O)NC(Cc1ccc2cc(OCCCN3CCNCC3)ccc2c1)C(=O)O (centres undefined) | 5.4 | –
7 | O=C(O)C(Cc1ccc2cc(OCCCCN3CCNCC3)ccc2c1)NS(=O)(=O)c1ccc(Br)cc1 (centres undefined) | 18.8 | –
8 | O=C(O)C(Cc1ccc2cc(OCCCN3CCNCC3)ccc2c1)NS(=O)(=O)c1ccccc1 (centres undefined) | 0.18 | IC50 [2]: 0.53 µM; IC50 [3]: 1.32 µM; IC50 [4]: 1.01 µM
9 | O=C(NC(Cc1ccc2cc(OCCCN3CCNCC3)ccc2c1)C(=O)O)c1ccc([N+](=O)[O-])cc1 (centres undefined) | 3.4 | –
10 | O=C(O)C(Cc1ccc2cc(OCCCN3CCNCC3)ccc2c1)NS(=O)(=O)c1ccc([N+](=O)[O-])cc1 (centres undefined) | 0.2 | –
11 | O=C(NC(Cc1ccc2cc(OCCCN3CCNCC3)ccc2c1)C(=O)O)c1ccc(F)cc1 (centres undefined) | 7.6 | –
12 | N=C(N)c1ccc(COc2ccc3cc(CC(NS(=O)(=O)c4ccccc4)C(=O)O)ccc3c2)cc1 (centres undefined) | 0.84 | IC50 [2]: 22.9 µM; IC50 [3]: 27.7 µM; IC50 [4]: 23.6 µM
13 | CCCCS(=O)(=O)NC(Cc1ccc2cc(OCc3ccc(C(=N)N)cc3)ccc2c1)C(=O)O (centres undefined) | 3.29 | –
14 | Cc1ccc(S(=O)(=O)NC(Cc2ccc3cc(OCc4ccc(C(=N)N)cc4)ccc3c2)C(=O)O)cc1 (centres undefined) | 4.01 | –
15 | COc1ccc(C(=O)NC(Cc2ccc3cc(OCCCN4CCNCC4)ccc3c2)C(=O)O)cc1 (centres undefined) | 12.7 | –
16 | O=C(NC(Cc1ccc2cc(OCCCN3CCNCC3)ccc2c1)C(=O)O)c1ccccc1 (centres undefined) | 7.9 | –
17 | O=C(NC(Cc1ccc2cc(OCCCN3CCNCC3)ccc2c1)C(=O)O)c1cccc(F)c1 (centres undefined) | 6.38 | –
18 | O=C(O)C(Cc1ccc2cc(OCCCC3CCNCC3)ccc2c1)NS(=O)(=O)c1ccc(Br)cc1 (centres undefined) | > 100 | –
19 | O=C(O)C(Cc1ccc2cc(OCC3CCNCC3)ccc2c1)NS(=O)(=O)c1ccc(Br)cc1 (centres undefined) | > 100 | –
20 | O=C(O)C(Cc1ccc2cc(OCCC3CCNCC3)ccc2c1)NS(=O)(=O)c1ccc(Br)cc1 (centres undefined) | > 100 | –
21 | O=C(O)C(Cc1ccc2cc(OCCCN3CCNCC3)ccc2c1)NS(=O)(=O)c1ccc(F)cc1 (centres undefined) | 0.28 | –
22 | O=C(O)C(Cc1ccc2cc(OCCCN3CCNCC3)ccc2c1)NS(=O)(=O)c1ccc(Br)cc1 (centres undefined) | 0.37 | –
23 | O=C(NC(Cc1ccc2cc(OCCCN3CCNCC3)ccc2c1)C(=O)O)c1cc(Cl)cc(Cl)c1 (centres undefined) | 24.6 | –

Source: BindingDB's records for doi:10.1016/j.ejmech.2016.09.032 (China Pharmaceutical University, 2017)
